GSK3A inh: blocks human GSK-3 alpha kinase; ADP-Glo luminescence, 60 min; actives 0.1% (n = 320,000); AID 2650; P49840; inhibition, % at 10 µM;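 active = more than half of replicates show inhibition above 20%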;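 also: GST-tagged GSK-3 alpha with peptide substrate and 25 µM ATP; 0% = DMSO neutral wells and 100% = GW8510 positive control wells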
Pemphigus Ab inh: inhibitors of pemphigus antibody binding to human desmoglein-3; P32926; DSG3-coupled beads, scFv-anti-DSG3-GFP binding, flow cytometry; stronger effect = lower value; binding (percent of control), % at 10 µM; actives 0.48% (n = 310,000); AID 588358;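 active = binding more than 3 SD below its plate's average and above zero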;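 also: hits lower antibody fragment binding to DSG3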
MT1-MMP act inh: MT1-MMP (human) activation inhibition. HT1080 RFP-PRO-GFP cells, GFP/RFP ratio fluorescence, overnight; percent of plate control window, DMSO zero. actives 0.061% (n = 360,000). AID 651647. GFP/RFP ratio change, % at 20 µM;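 active = GFP/RFP ratio change of at least 30% with cell ATP level not reduced by more than half and red fluorescence within 50% of control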
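Read-out: GFP/RFP fluorescence ratio; Test system: RFP-PRO-GFP reporter HT1080 cells; Compound dosing: single-point 20 µM compound, 1% DMSO; Times: overnight compound exposure at 37 °C.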
STK33 kinase inh: human STK33 kinase inhibition; Q9BYT3; purified STK33, MBP phosphorylation, ADP-Glo luminescence; inhibition, % at 10 µM; actives 0.073% (n = 320,000); AID 2661;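 active = inhibition at or above 25%, using the most active replicate where run in duplicate; inactive = inhibition below 25%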
GSK3beta inhib: inhibitors of human GSK3beta kinase; GST-GSK3beta kinase, ADP-Glo luminescence, 60 min; stronger effect = lower value; activity score (negative = inhibition), % at 10 µM; actives 0.038% (n = 300,000);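 active = more than half of replicate wells score below -50%, meaning over 50% inhibition versus plate controls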;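 also: 0% = median DMSO wells and -100% = median GW8510 positive control wells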
Target sequence (P49841 whole entry, looked up): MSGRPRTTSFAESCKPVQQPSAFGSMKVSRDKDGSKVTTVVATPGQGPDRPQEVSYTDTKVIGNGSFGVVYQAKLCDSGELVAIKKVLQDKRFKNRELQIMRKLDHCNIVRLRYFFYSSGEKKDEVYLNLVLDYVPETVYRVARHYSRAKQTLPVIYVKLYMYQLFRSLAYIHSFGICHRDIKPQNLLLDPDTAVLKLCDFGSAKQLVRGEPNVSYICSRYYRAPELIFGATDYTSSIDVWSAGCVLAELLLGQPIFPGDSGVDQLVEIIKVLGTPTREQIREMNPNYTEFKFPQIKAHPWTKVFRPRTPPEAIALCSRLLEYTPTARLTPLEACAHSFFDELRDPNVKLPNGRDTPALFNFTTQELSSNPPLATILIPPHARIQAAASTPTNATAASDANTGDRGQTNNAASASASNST
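Test system – GST-tagged human GSK3beta kinase, cell-free · Incubation – 60 min enzyme reaction, room temperature · Signal – ADP-Glo luminescence · Also added – peptide substrate and ATP at 25 µM · Controls – DMSO neutral wells and GW8510 at 20 µM as positive · Buffer or medium – Tris/MgCl2 kinase buffer · Measure – Luminescence-derived activity versus plate DMSO and GW8510 wells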
Numbers without * were called inactive. Hits are enriched below; roughly 0.63% of the tested compounds scored in any of these assays.

For COc1ccc(Cc2nnc(NC(=O)CSc3ccc(C)cc3)s2)cc1OC the results were GSK3A inh 0.0, Pemphigus Ab inh 103.0, MT1-MMP act inh -1.1, STK33 kinase inh 1.8 and GSK3beta inhib -3.5.
CN(C)CCCNc1nc(N)c([N+](=O)[O-])c(NC2CCCCC2)n1 was read as GSK3A inh 98.4*, Pemphigus Ab inh 95.5, MT1-MMP act inh -4.0, STK33 kinase inh 2.6 and GSK3beta inhib -81.3*.
`Cc1ccc(-n2nc(-c3ccco3)cc2C(=O)O)c(C)c1` gave Pemphigus Ab inh 59.6* and GSK3beta inhib -2.3.
For COCCCN1C(=O)C(CC(=O)NCCN2CCOCC2)CC(C(=O)N(C)C)=C1C (stereo unspecified) the results were MT1-MMP act inh -0.9.
For Cc1c(N2C(=O)/C(=C3/C(=O)N(C)c4ccccc43)SC2=S)c(=O)n(-c2ccccc2)n1C the results were GSK3A inh -2.9, Pemphigus Ab inh 91.4, MT1-MMP act inh 4.1, STK33 kinase inh 0.9 and GSK3beta inhib -1.9.
Screening c1cncc(-c2nc(NCCCn3ccnc3)c3ccccc3n2)c1 returned GSK3A inh 70.7*, Pemphigus Ab inh 100.7, MT1-MMP act inh -5.7, STK33 kinase inh 11.7 and GSK3beta inhib -55.3*.
CC(=O)Nc1cc(OC(C)=O)c2nonc2c1OC(C)=O was read as GSK3A inh 68.3*, Pemphigus Ab inh 107.5, MT1-MMP act inh -3.1 and STK33 kinase inh 2.4.
Screening COc1ccccc1C(=O)NC1CCCc2ccccc21 (stereo unspecified) returned GSK3A inh -2.9, MT1-MMP act inh 0.3, STK33 kinase inh 0.0 and GSK3beta inhib 2.6.
For COc1cc(/C=N/NC(=S)NCC2CCCO2)cc(OC)c1OC (stereo unspecified) the results were GSK3A inh 2.8, Pemphigus Ab inh 84.4*, MT1-MMP act inh 4.1, STK33 kinase inh -1.3 and GSK3beta inhib 2.1.
Screening CC1=C(C(=O)OCc2ccc3c(c2)OCO3)C(c2ccc(F)cc2)NC(=O)N1 (stereo unspecified) returned GSK3A inh 50.9*, Pemphigus Ab inh 102.9, MT1-MMP act inh -28.9, STK33 kinase inh 6.6 and GSK3beta inhib -22.1.
CC(C)NC[C@@H](O)c1ccc(O)c(O)c1 was read as GSK3A inh 1.1, Pemphigus Ab inh 120.4, MT1-MMP act inh 0.8, STK33 kinase inh 1.7 and GSK3beta inhib 0.9.
COc1ccccc1NC(=O)Cn1nnc(-c2ccccc2NS(=O)(=O)c2ccccc2)n1 was read as GSK3A inh 0.2, Pemphigus Ab inh 132.2, MT1-MMP act inh -0.6, STK33 kinase inh -0.5 and GSK3beta inhib -3.2.
`CC(=O)c1ccc(NC(=O)CSc2ccsc2[N+](=O)[O-])cc1` gave Pemphigus Ab inh 69.3*, MT1-MMP act inh -2.3 and GSK3beta inhib 4.1.
`COc1ccc(NC(=O)CCC(=O)Nc2ccc3nc(N4CCOCC4)cc(C)c3c2)c(OC)c1` gave GSK3A inh 0.5, MT1-MMP act inh 0.7, STK33 kinase inh -0.4 and GSK3beta inhib -3.8.
Screening O=C1C(F)=CC(COC(c2ccccc2)(c2ccccc2)c2ccccc2)OC1n1cc(F)c(=O)[nH]c1=O (stereo unspecified) returned Pemphigus Ab inh 80.8 and MT1-MMP act inh -10.7.
`O=c1[nH][nH]c2c1[C@H](C1CCCC1)O[C@H](CCc1ccccc1)C2` gave MT1-MMP act inh 1.3.
O=C(COC(=O)c1c2c(nc3ccccc13)/C(=C/c1ccco1)CC2)NC1CCCC1 was read as Pemphigus Ab inh 109.3, MT1-MMP act inh -2.2 and GSK3beta inhib 0.0.
COc1cc(/C=C/CNC[C@H]2O[C@@H](n3cnc4c(N)ncnc43)[C@H](O)[C@@H]2O)ccc1O was read as MT1-MMP act inh -1.7.
Screening O=C(CSc1nc(-c2ccccc2)cc(=O)[nH]1)NCc1ccc2c(c1)OCO2 returned GSK3A inh 1.8, Pemphigus Ab inh 67.9*, MT1-MMP act inh -1.7, STK33 kinase inh -0.9 and GSK3beta inhib -0.5.
For COc1ccc(-c2nnc3sc(CN4C(=O)c5ccccc5C4=O)nn23)cc1 the results were GSK3A inh 0.1, Pemphigus Ab inh 101.8, MT1-MMP act inh 4.2, STK33 kinase inh 0.1 and GSK3beta inhib 0.3.
`CCOc1cc(C2C3=C(CC(C)(C)CC3=O)Nc3n[nH]c(C)c32)ccc1O` (stereo unspecified) gave GSK3A inh 93.8*, Pemphigus Ab inh 101.7, MT1-MMP act inh -1.1, STK33 kinase inh -0.7 and GSK3beta inhib -61.4*.
COc1cccc2c1cc1c(=O)n(CC(=O)NCCCc3ccccc3)nc(C)n12 was read as GSK3A inh -1.5, Pemphigus Ab inh 103.2, MT1-MMP act inh 0.0, STK33 kinase inh -0.2 and GSK3beta inhib 0.9.
Screening O=[N+]([O-])c1ccccc1S(=O)(=O)N1CCN(Cc2ccc3c(c2)OCO3)CC1 returned GSK3A inh -2.9, Pemphigus Ab inh 36.8*, MT1-MMP act inh -2.3, STK33 kinase inh -1.2 and GSK3beta inhib 1.1.
Screening O=C(O)CCCC(=O)Nc1ccc(N=Nc2ccccc2)cc1 returned GSK3A inh -3.5, Pemphigus Ab inh 91.6, MT1-MMP act inh -1.8, STK33 kinase inh -3.3 and GSK3beta inhib 1.6.
Screening Cc1nc(NCCCn2ccnc2)c2ccccc2n1 returned GSK3A inh 3.6, Pemphigus Ab inh 134.7, MT1-MMP act inh 0.5, STK33 kinase inh -0.3 and GSK3beta inhib -1.8.
`O=S(=O)(c1cc(-c2nnc(-c3ccc(Br)cc3)o2)ccc1Br)N1CCCCCC1` gave GSK3A inh -0.5, Pemphigus Ab inh 74.2*, MT1-MMP act inh 2.8, STK33 kinase inh -0.3 and GSK3beta inhib 5.3.
For O=C(CN1CCc2ccccc21)Nc1ccc2c(c1)OCO2 the results were GSK3A inh -1.7, Pemphigus Ab inh 72.3*, MT1-MMP act inh 2.5, STK33 kinase inh -0.4 and GSK3beta inhib 2.3.
Screening COc1ccc(C2=NOC(C(=O)Nc3cccc(O)c3)C2)cc1 (stereo unspecified) returned GSK3A inh -0.7, Pemphigus Ab inh 82.1*, MT1-MMP act inh -1.2, STK33 kinase inh 0.4 and GSK3beta inhib -2.0.
For CCc1nc2c(OCc3ccc(OC(F)F)cc3)cccn2c1N(C)C(=O)c1ccc(OC)cc1 the results were MT1-MMP act inh -1.1.
`C=CC[n+]1ccc(/C=C2\C=Cc3cc(C)ccc3N2CC)c2ccccc21` gave Pemphigus Ab inh 96.5 and MT1-MMP act inh 60.7*.
`CSC1=NC=C(C#N)C2=NC(c3ccc(Cl)cc3)NN12` (stereo unspecified) gave MT1-MMP act inh 2.2.
`O=[N+]([O-])c1cccc(/C=C/c2nc[nH]c2[N+](=O)[O-])c1` gave GSK3A inh 0.3, Pemphigus Ab inh 63.5*, MT1-MMP act inh -1.6, STK33 kinase inh -1.6 and GSK3beta inhib 1.0.
